Test results: publication PMC10512781 (Journal of medicinal chemistry, 2022)
“Also recorded” adds a separate entry of the source. Read-outs that look alike come from different tables or passages of the source.

How the values were obtained:
[1] = system: CHO cells; settings: at 1 mM; cited from earlier work
[2] = system: human pancreatic cancer cell lines; settings: at 300 μM; cited from earlier work
[3] = system: CHO-K1 cells; test: 48 h growth inhibition by assay reagents; assay type: cell-based, Chinese hamster; settings: read-out: 48 h CHO-K1 IC50; CHO-K1, 48 h
[4] = system: polyamine import in L3.6pl cells; test: Radiolabeled spermidine; assay type: cell-based, human; settings: for basal 3H-Spd uptake: 24 h treatment prior to 3H-Spd for 15 min; for 3H-Spd import in combination with DFMO vs DFMO-only: 72 h with DFMO + compound prior to 3H-Spd for 15 min
Method in brief: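 L3.6pl cells pretreated 24 h with test compound, then exposed to 3H-spermidine for 15 min. Radioactive counts normalised to lysate protein measured by BCA assay. Triplicate conditions; reported as pmol 3H-Spd/μg protein ± standard deviation.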

[5] = system: p21 protein in L3.6pl cells; test: Western blot, p21 protein level; assay type: cell-based, human; settings: 24 h
Method in brief: (§1)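 L3.6pl cells (400,000 in 2 mL RPMI 1640, 10% FBS, 1% antibiotic–antimycotic) held overnight at 37 °C, 5% CO2, then treated 24 h with test compound or DMSO. Lysed in RIPA with protease and phosphatase inhibitors. Membranes blocked in 5% skim milk/PBST for 1 h, primary antibody overnight at 4 °C (c-Myc 1:1000, FUBP1 1:1000, p21 1:100, GAPDH 1:40,000), secondary 1 h, chemiluminescence on X-ray film. Repeated at least three times.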

[6] = target: T1, FUBP1 binding to the FUSE c-myc promoter region in L3.6pl cells (Homo sapiens, UniProt Q96AE4); test: Chromatin immunoprecipitation; assay type: cell-based; settings: 60 μM, 24 h, vs untreated
T1 sequence (Q96AE4 1-644): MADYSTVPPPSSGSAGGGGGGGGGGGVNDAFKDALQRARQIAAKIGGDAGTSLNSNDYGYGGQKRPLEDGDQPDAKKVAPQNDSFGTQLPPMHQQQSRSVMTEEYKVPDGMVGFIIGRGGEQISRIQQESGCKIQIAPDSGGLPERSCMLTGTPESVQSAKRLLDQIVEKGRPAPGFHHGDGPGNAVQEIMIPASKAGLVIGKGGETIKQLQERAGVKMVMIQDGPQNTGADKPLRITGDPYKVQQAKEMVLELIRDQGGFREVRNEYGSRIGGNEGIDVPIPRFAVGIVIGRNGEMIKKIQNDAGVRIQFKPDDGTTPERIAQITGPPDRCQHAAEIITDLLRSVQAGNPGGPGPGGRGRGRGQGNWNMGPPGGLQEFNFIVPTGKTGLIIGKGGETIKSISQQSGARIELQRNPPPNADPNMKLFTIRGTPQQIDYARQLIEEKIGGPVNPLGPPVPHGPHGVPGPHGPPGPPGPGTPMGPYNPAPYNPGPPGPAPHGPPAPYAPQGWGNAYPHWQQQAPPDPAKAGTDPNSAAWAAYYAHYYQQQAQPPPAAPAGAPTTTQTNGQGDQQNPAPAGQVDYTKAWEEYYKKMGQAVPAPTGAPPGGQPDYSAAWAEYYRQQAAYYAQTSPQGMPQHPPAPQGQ
Method in brief: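 L3.6pl cells seeded at 300,000 cells/mL in RPMI 1640 with 10% FBS and 1% antibiotic–antimycotic, then held overnight at 37 °C, 5% CO2. Treated 24 h with test compound (60 μM) or 0.6% DMSO, then fixed in 1% formalin for 10 min. Sonicated chromatin (20–25 μg) was precleared and immunoprecipitated overnight at 4 °C with FUBP1 antibody, with H4Ac and rabbit IgG controls. Samples were de-crosslinked overnight at 65 °C, and FUSE c-Myc DNA measured by q-PCR. Mean fold change ± S.E.M., n = 2.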

[7] = system: c-Myc mRNA in L3.6pl cells; test: qRT-PCR, c-Myc mRNA; assay type: cell-based, human; settings: 24 h, qRT-PCR vs matched vehicle control
Method in brief: (§2)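 For qRT-PCR, L3.6pl cells (400,000) in RPMI 1640 with 10% FBS and 1% antibiotic–antimycotic were seeded in 6-well dishes and held overnight at 37 °C, 5% CO2. Next day they were treated with test compound or DMSO vehicle at 37 °C, then mRNA was measured by quantitative real-time PCR.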

[8] = system: native polyamine levels in L3.6pl cells; test: Intracellular polyamine quantitation by HPLC; assay type: cell-based, human; settings: 60 μM, 24 h, vs vehicle (0.6% DMSO)
Method in brief: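 Polyamines measured by HPLC. L3.6pl cells seeded at 100,000 cells/mL in RPMI 1640 with 250 μM aminoguanidine and held overnight at 37 °C, 5% CO2. Next day treated with test compound (60 μM) or 0.6% DMSO vehicle for 24 h at 37 °C, then intracellular native polyamines quantified.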

[9] = system: c-Myc protein in L3.6pl cells; test: Western blot, c-Myc protein level; assay type: cell-based, human; settings: 24 h
Method in brief: as §1

[10] = system: FUBP1 protein in L3.6pl cells; test: Western blot, FUBP1 protein level; assay type: cell-based, human; settings: 24 h
Method in brief: as §1

[11] = system: p21 mRNA in L3.6pl cells; test: qRT-PCR, p21 mRNA; assay type: cell-based, human; settings: 24 h, qRT-PCR vs matched vehicle control
Method in brief: as §2

[12] = target: T2, GST-FUBP1 (KH3-KH4) binding to FUSE oligo (Oligo-KH4) (Homo sapiens, UniProt Q96AE4); test: Gel shift assay; settings: 30 and 60 μM vs DMSO control
T2 sequence (Q96AE4 278-447 limits assumed): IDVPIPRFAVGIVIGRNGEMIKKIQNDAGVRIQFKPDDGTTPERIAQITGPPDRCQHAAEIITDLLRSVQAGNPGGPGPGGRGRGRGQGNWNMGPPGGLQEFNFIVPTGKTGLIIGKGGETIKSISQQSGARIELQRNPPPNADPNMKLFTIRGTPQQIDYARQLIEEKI

[13] = system: CHO-K1 cells; test: Cytotoxicity assay; assay type: cell-based, Chinese hamster; settings: CHO-K1, 384-well; maximum tolerated concentration (≥90% relative growth)
[14] = system: L3.6pl pancreatic cancer cells; settings: DFMO 8 mM, 48 h, cited from earlier work
[15] = system: FUBP1; settings: NMR study; cited from earlier work

SMILES: N=C(N)NN [AG, aminoguanidine]
- toxicity [1]: not toxic
- toxicity [2]: not toxic

SMILES: NCCCCNCCCCNCc1c2ccccc2cc2ccccc12 [Ant44, N^1-(9-anthracenylmethyl)-homospermidine]
- IC50 [3]: 2 µM

SMILES: CNCCCCNCCCCNCc1cc(CNCCCCNCCCCNC)cc(CNCCCCNCCCCNC)c1.Cl.Cl.Cl.Cl.Cl.Cl.Cl.Cl.Cl [Compound 5]
- basal 3H-Spd uptake [4]: blocked significant spermidine uptake
- 3H-Spd import in combination with DFMO vs DFMO-only [4]: statistically significant reduction in ^3H-Spd import

SMILES: COc1ccc(C(=O)Nc2ccc(N3CCN(c4cc(Cl)ccc4C)CC3)cc2C(=O)O)cc1 [Compound 9, 5-[4-(5-Chloro-2-methyl-phenyl)-piperazin-1-yl]-2-(4-methoxybenzoylamino)-benzoic Acid]
- p21 protein expression [5]: increased p21 protein expression in a dose-dependent manner; also recorded: superior in terms of inducing p21
- FUSE c-Myc DNA pulled down with FUBP1 antibody [6]: reduced levels of c-Myc FUSE DNA
- c-Myc mRNA level [7]: significantly decreased for c-Myc
- intracellular polyamine levels [8]: significantly lower polyamine levels
- c-Myc protein expression [9]: reduced c-Myc protein expression
- FUBP1 protein levels [10]: did not affect FUBP1 protein levels
- p21 mRNA level [11]: increased for p21
- basal 3H-Spd uptake [4]: did not block the uptake of ^3H-Spd
- 3H-Spd import in combination with DFMO vs DFMO-only [4]: did not significantly inhibit ^3H-Spd import
- FUBP1 (KH3-KH4)-FUSE DNA bound complex [12]: dose-dependent decrease

SMILES: COc1ccccc1C(=O)Nc1ccc(N2CCN(Cc3ccccn3)CC2)cc1C(=O)O [Compound 54, 2-(2-Methoxybenzamido)-5-(4-(pyridin-2-ylmethyl)piperazin-1-yl)benzoic Acid]
- Cytotoxicity MTC [13]: > 40 µM

SMILES: COc1ccccc1C(=O)Nc1ccc(N2CCC(Oc3ccccc3)CC2)cc1C(=O)O [Compound 63, 2-(2-Methoxybenzamido)-5-(4-phenoxypiperidin-1-yl)benzoic Acid]
- p21 protein expression [5]: increased p21 protein levels
- c-Myc protein expression [9]: reduced c-Myc

SMILES: NCCC[C@](N)(C(=O)O)C(F)F [DFMO, difluoromethylornithine]
- relative growth (compared to an untreated control) ([14]; with rescuing spermidine 1 μM): 103%
- intracellular putrescine ([14]; with spermidine 1 μM): no detectable intracellular putrescine
- intracellular spermidine ([14]; with spermidine 1 μM): 6.4 nmol/mg protein
- intracellular spermine ([14]; with spermidine 1 μM): 17.4 nmol spermine/mg protein
- intracellular putrescine [14]: no detectable intracellular putrescine
- intracellular spermidine [14]: 2.1 nmol/mg protein
- intracellular spermine [14]: 18.6 nmol spermine/mg protein
- relative growth (compared to an untreated control) [14]: 64%

SMILES: Nc1ccccc1C(=O)O [anthranilic acid]
- binding to FUBP1 [15]: very low affinity
